# Published values from different studies.
# Protocols differ between the studies behind these lines.
# Target: Glycogen synthase kinase-3 alpha (GSK3A, Homo sapiens, UniProt P49840)
Structure (SMILES),read-out,mode,technique,concentration,endpoint,value
COc1ncccc1-c1cnn2ccc(N3CCN(C(=O)OC(C)C)CC3)nc12,binding,,competition with immobilised ligand,1 µM,remaining binding,100%
Cn1cc(-c2cc(F)cc(N3CCn4c(cc5c4CCCC5)C3=O)c2CO)cc(Nc2ccc(N3CCN(C4COC4)CC3)cn2)c1=O,enzyme activity,inhibitor,,0.1 µM,inhibition,19%
Nc1ncc(-c2nc(N3CCOCC3)nc(N3CCOCC3)n2)c(C(F)F)n1,binding,,competition with immobilised ligand,10 µM,remaining binding,91%
O=c1[nH]c2ccccc2n1C1CCN(Cc2ccc(-c3[nH]c4cc5ncnc5cc4nc3-c3ccccc3)cc2)CC1,cell-free assay,,,0.5 µM,remaining signal,100%
Cc1nn(C)cc1-c1nc2c(N3CCN(Cc4ccc(Cl)cc4)CC3)c(Cl)cnc2[nH]1,binding,,competition with immobilised ligand,1 µM,remaining binding,100%
C#Cc1n[nH]c2c(-c3cn([C@@H](C)c4ccccn4)c(=O)[nH]c3=O)cc(F)cc12,enzyme activity,inhibitor,,0.1 µM,inhibition,-0.2%
Cn1cncc1[C@@](O)(COc1ccc(C#N)cc1-c1ccc(OC(F)(F)F)cc1)c1ccc(C#N)cc1,cell-free assay,,competition with immobilised ligand,1 µM,remaining binding,100%
Cn1cc(-c2cccc(N3CCc4c(sc5c4CC(C)(C)C5)C3=O)c2CO)cc(Nc2ccncn2)c1=O,enzyme activity,inhibitor,,1 µM,inhibition,4%
C#Cc1n[nH]c2c(-c3cn([C@@H](C)c4ccccc4)c(=O)[nH]c3=O)cc(F)cc12,enzyme activity,inhibitor,,0.1 µM,inhibition,-1.9%
